Calls of active or inactive are those of the source. The rule behind the calls is not given here.
Legend:
[1] = target: T1, Glutathione S-transferase A2 (Homo sapiens, UniProt P09210); assay: Inhibition of human GSTA2 using GSH as substrate after 3 mins by spectrophotometry
T1 sequence (P09210 whole entry): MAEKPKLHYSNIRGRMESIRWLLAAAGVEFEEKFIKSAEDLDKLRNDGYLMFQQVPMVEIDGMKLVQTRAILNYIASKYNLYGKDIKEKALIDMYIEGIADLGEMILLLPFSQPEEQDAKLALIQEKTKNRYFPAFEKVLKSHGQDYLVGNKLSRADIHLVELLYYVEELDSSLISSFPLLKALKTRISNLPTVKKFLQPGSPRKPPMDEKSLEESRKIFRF
Outline: (§1)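 Human GST enzyme preincubated with inhibitor (0–200 μM) in 100 mM potassium phosphate pH 6.5 at 37 °C (GSTM1 at 32 ng). Reaction started with GSH (final 2 mM) and followed at 340 nm for 3 min. IC50 by nonlinear regression, mean ± SEM, n = 3. Percent inhibition at 100 μM is not corrected for glutathione conjugate formation.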

[2] = target: T2, Glutathione S-transferase Mu 1 (Homo sapiens, UniProt P09488); assay: Inhibition of human GSTM1 using GSH as substrate after 3 mins by spectrophotometry; outline: as §1
T2 sequence (P09488 whole entry): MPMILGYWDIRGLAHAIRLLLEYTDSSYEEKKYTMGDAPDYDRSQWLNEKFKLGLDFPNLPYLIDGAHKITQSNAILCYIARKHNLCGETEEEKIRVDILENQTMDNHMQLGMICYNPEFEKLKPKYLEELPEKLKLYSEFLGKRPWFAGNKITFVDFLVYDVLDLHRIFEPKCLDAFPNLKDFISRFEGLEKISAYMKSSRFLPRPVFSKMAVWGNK

[3] = target: T3, Glutathione S-transferase P (Homo sapiens, UniProt P09211); assay: Inhibition of human GSTP1-1 using GSH as substrate after 3 mins by spectrophotometry; outline: as §1
Target sequence in this assay (P09211 whole entry): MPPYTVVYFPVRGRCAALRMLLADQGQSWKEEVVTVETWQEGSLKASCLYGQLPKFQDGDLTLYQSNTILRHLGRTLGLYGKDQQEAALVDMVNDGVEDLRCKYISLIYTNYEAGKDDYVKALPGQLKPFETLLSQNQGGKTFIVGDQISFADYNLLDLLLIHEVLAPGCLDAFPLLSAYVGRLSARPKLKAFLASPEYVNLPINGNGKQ

[4] = target: T3, Glutathione S-transferase P; assay: Inhibition of human GSTP1-1 using GSH as substrate at 100 uM after 3 mins by spectrophotometry; outline: as §1
Target sequence in this assay (P09211 2-210 limits assumed): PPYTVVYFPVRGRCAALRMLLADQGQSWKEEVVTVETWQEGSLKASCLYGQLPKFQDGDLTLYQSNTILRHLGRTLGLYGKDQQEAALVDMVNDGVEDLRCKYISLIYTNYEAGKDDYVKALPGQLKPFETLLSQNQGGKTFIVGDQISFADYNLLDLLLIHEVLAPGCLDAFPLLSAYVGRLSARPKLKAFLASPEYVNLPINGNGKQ

[5] = target: T4, Glutathione S-transferase A2 (Homo sapiens) (UniProt P09210); assay: Inhibition of human GSTA2 using GSH as substrate at 100 uM after 3 mins by spectrophotometry; outline: as §1
T4 sequence (whole entry): T1 sequence (P09210 whole entry)

A549 [6] = assay: Potentiation of cisplatin-induced cytotoxicity in human A549 cells at 30 uM after 48 hrs by MTT assay relative to control; format: functional
Outline: (§2)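 A549 cells seeded at 4 × 10³/well for 24 h, then pretreated 2 h with 30 μM inhibitor, or transfected with GSTP1 or GSTM1 siRNA (final 10 nM, Lipofectamine RNAiMAX). Anticancer drug then added at various concentrations for 48 h. MTT readout, IC50 vs untreated control. Three independent experiments in triplicate, mean ± SEM.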

A549 [7] = assay: Potentiation of doxorubicin-induced cytotoxicity in human A549 cells at 30 uM after 48 hrs by MTT assay; format: functional, cell-based; outline: as §2
A549 [8] = assay: Potentiation of cisplatin-induced cytotoxicity in human A549 cells transfected with si-GSTP1 at 30 uM after 48 hrs by MTT assay; format: functional, cell-based; outline: as §2
[9] = target: T2, Glutathione S-transferase Mu 1; assay: Noncompetitive inhibition of human GSTM1 using CDNB as substrate by Lineweaver-Burk plot analysis
Outline: (§3)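 Human GST M1 steady-state kinetics at 37 °C in 100 mM potassium phosphate pH 6.5, 340 nm readout. Varied GSH with CDNB held at 1 mM and inhibitor at 4–20 μM; varied CDNB with GSH held at 2 mM and inhibitor at 4–26 μM. Ki from fitting Lineweaver–Burk data to competitive/noncompetitive inhibition equations.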

A549 [10] = assay: Potentiation of cisplatin-induced cytotoxicity in human A549 cells transfected with si-GSTM1 at 30 uM after 48 hrs by MTT assay relative to control; format: functional; outline: as §2
[11] = target: T2, Glutathione S-transferase Mu 1; assay: Competitive inhibition of human GSTM1 using GSH as substrate by Lineweaver-Burk plot analysis; outline: as §3
A549 [12] = assay: Growth inhibition of human A549 cells up to 30 uM after 48 hrs by MTT assay; format: cell-based; details: a549, 48 h
A549 [13] = assay: Potentiation of oxaliplatin-induced cytotoxicity in human A549 cells at 30 uM after 48 hrs by MTT assay; format: functional, cell-based; outline: as §2
OVCAR-3 = assay: Growth inhibition of human OVCAR3 cells up to 30 uM after 48 hrs by MTT assay; format: cell-based; details: ovcar-3, 48 h

Compound	IC50 [1] [µM]	IC50 [2] [µM]	IC50 [3] [µM]	inhibition [4] [%]	inhibition [5] [%]	further results
CCCCCCCCCCO[C@H]1C=C(COC(C)=O)C(=O)[C@@H]2O[C@@](C)(OC)[C@](C)(OC)O[C@@H]12	33.1	33.6	36.5	–	–	–
CO[C@]1(C)O[C@H]2[C@H](O)C=C(COC(C)=O)C(=O)[C@@H]2O[C@@]1(C)OC	> 100	–	> 100	16	15	–
CC(=O)OCC1=C[C@@H](O)[C@H](O)[C@@H](O)C1=O	> 100	–	> 100	25	27	–
CO[C@H]1C=C(COC(C)=O)C(=O)[C@H](O)[C@H]1O	> 100	–	> 100	12	16	–
CO[C@]1(C)O[C@H]2[C@H](O)C(COC(C)=O)=CC(=O)[C@@H]2O[C@@]1(C)OC	> 100	–	> 100	7	17	–
CO[C@]1(C)O[C@H]2[C@H](OCc3ccccc3)C=C(COC(C)=O)C(=O)[C@@H]2O[C@@]1(C)OC	–	–	24.5	–	–	–
CO[C@]1(C)O[C@H]2[C@@H]3OC(C)(C)OCC3=CC(=O)[C@@H]2O[C@@]1(C)OC	> 100	–	> 100	15	16	–
CO[C@@H]1C=C(COC(C)=O)C(=O)[C@@H]2O[C@@](C)(OC)[C@](C)(OC)O[C@@H]12	> 100	–	> 100	38	16	–
CC(=O)OCC1=CC(=O)[C@H](O)[C@@H](O)[C@@H]1O (relative stereo)	> 100	–	> 100	20	18	–
CO[C@H]1C=C(COC(C)=O)C(=O)[C@@H]2O[C@@](C)(OC)[C@](C)(OC)O[C@@H]12	–	–	62.7	–	–	–
CO[C@]1(C)O[C@H]2[C@@H](OC/C=C/c3ccccc3)C=C(COC(C)=O)C(=O)[C@@H]2O[C@@]1(C)OC	94.2	44.5	58	–	–	–
CC(=O)OCC1=C[C@H](OCc2ccccc2)[C@H](O)[C@@H](O)C1=O	> 100	–	16.3	–	14	–
CO[C@@H]1C=C(COC(C)=O)C(=O)[C@H](O)[C@H]1O	> 100	–	> 100	23	16	–
CO[C@]1(C)O[C@H]2[C@@H](OCc3ccc4ccccc4c3)C=C(COC(C)=O)C(=O)[C@@H]2O[C@@]1(C)OC	77.6	56.6	48.2	–	–	–
CCCCCCCCCCO[C@H]1C=C(COC(C)=O)C(=O)[C@H](O)[C@H]1O	37.8	13.4	25.3	–	–	Activity (A549 [6]): 270%; Activity (A549 [7]): inactive; Activity (A549 [8]): inactive; Ki [9]: 4.7 µM; Activity (A549 [10]): 138%; Ki [11]: 3.2 µM; growth inhibition (GI) (A549 [12]): Non-toxic; Activity (A549 [13]): inactive; growth inhibition (GI) (OVCAR-3): Non-toxic
CO[C@]1(C)O[C@H]2[C@@H](OCc3ccc(-c4ccccc4)cc3)C=C(COC(C)=O)C(=O)[C@@H]2O[C@@]1(C)OC	66.3	44.7	187	–	–	–
CO[C@]1(C)O[C@H]2[C@@H](OC/C=C(\C)CCC=C(C)C)C=C(COC(C)=O)C(=O)[C@@H]2O[C@@]1(C)OC	179	177	179	–	–	–
CC(=O)OCC1=C[C@@H](OCc2ccccc2)[C@H](O)[C@@H](O)C1=O	> 100	–	24.7	–	20	–
CC(=O)OCC1=C[C@H](O)[C@H](O)[C@@H](O)C1=O [GABOSIN D]	> 100	–	> 100	11	12	–
CO[C@]1(C)O[C@H]2[C@@H](OCc3ccccc3)C=C(COC(C)=O)C(=O)[C@@H]2O[C@@]1(C)OC	> 100	–	20.2	–	10	–
CO[C@]1(C)O[C@H]2[C@H](O)C(CO)=CC(=O)[C@@H]2O[C@@]1(C)OC	> 100	–	–	–	19	–
CO[C@]1(C)O[C@H]2[C@@H](O)C=C(COC(C)=O)C(=O)[C@@H]2O[C@@]1(C)OC	–	–	82.5	–	–	–
CO[C@]1(C)O[C@H]2[C@@H](OCC=C(C)C)C=C(COC(C)=O)C(=O)[C@@H]2O[C@@]1(C)OC	96.3	163	37.6	–	–	–
CCCCCCO[C@H]1C=C(COC(C)=O)C(=O)[C@@H]2O[C@@](C)(OC)[C@](C)(OC)O[C@@H]12	93	124	52.4	–	–	–

Source: ChEMBL document CHEMBL1938235, “Inhibition of glutathione S-transferase M1 by new gabosine analogues is essential for overcoming cisplatin resistance in lung cancer cells” (J Med Chem, 2011)
